Measurements reported in ChEMBL document CHEMBL2146445, “Discovery of BIIB042, a Potent, Selective, and Orally Bioavailable γ-Secretase Modulator” (ACS Med Chem Lett, 2011).
Activity calls are given as the source filed them. The calls are words filed in the database; no cut-off is given here.

Experiments:
[1] = Modulation of gamma-secretase in CHO cells overexpressing APP V717 mutant assessed as reduction in amyloid beta42 level after 17 hrs by ELISA; format: cell-based; details: Cricetulus griseus
Method in brief: (§1)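 CHO cells overexpressing APP V717F; Aβ42, Aβ40 and Aβ38 quantified together in each well by multiplex Aβ ELISA. EC50 is the mean of at least two determinations.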

CHO [2] = test: Modulation of gamma-secretase in CHO cells overexpressing APP V717 mutant assessed as effect on amyloid beta40 level after 17 hrs by ELISA; format: cell-based; details: Cricetulus griseus; method in brief: as §1
CHO [3] = test: Modulation of gamma-secretase in CHO cells overexpressing APP V717 mutant assessed as increase in amyloid beta38 level after 17 hrs by ELISA; format: cell-based; details: Cricetulus griseus; method in brief: as §1
[4] = Plasma concentration in CF1 mouse at 30 mg/kg, po after 4 hrs; format: ADME, organism-based; design: dose 30 mg/kg, route oral
Method in brief: (§2)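 Wild-type (CF-1) mice given compound orally as a solution in ethanol:propylene glycol:10% solutol (1:1:8). Animals sacrificed 4 h post-dose; brain and plasma collected for drug exposure and Aβ levels.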

Mus musculus [5] = test: Antialzheimer activity in CF1 mouse assessed as reduction in amyloid beta42 level in brain at 30 mg/kg, po after 4 hrs by ELISA; format: functional; design: scale not given: the % may be the effect or the level left
Method in brief: (§3)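 Wild-type CF-1 mice received a single oral dose as a solution in ethanol:propylene glycol:10% solutol (1:1:8). Animals were sacrificed 4 h after dosing. Brain and plasma were collected for drug concentration and Aβ levels. Aβ change was expressed relative to vehicle-treated controls.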

[6] = Drug uptake in CF1 mouse brain at 30 mg/kg, po after 4 hrs; format: ADME, organism-based; design: dose 30 mg/kg, route oral; details: read-out: Drug uptake; method in brief: as §3
Mus musculus [7] = test: Antialzheimer activity in CF1 mouse assessed as reduction in amyloid beta42 level in brain at 50 mg/kg, po after 4 hrs by ELISA; format: functional; method in brief: as §3
[8] = Drug uptake in CF1 mouse brain at 50 mg/kg, po after 4 hrs; format: ADME, organism-based; design: dose 50 mg/kg, route oral; details: read-out: Drug uptake; method in brief: as §3
[9] = Plasma concentration in CF1 mouse at 50 mg/kg, po after 4 hrs; format: ADME, organism-based; design: dose 50 mg/kg, route oral; method in brief: as §2
[10] = Modulation of gamma-secretase

CC(C(=O)O)c1ccc(C(c2ccc(F)cc2)N2CCCC2)c(-c2ccc(C(F)(F)F)cc2)c1 (configuration not stated)
EC50 [1]: 2300 nM
Activity (CHO [2]): inactive
Activity (CHO [3]): Active

CC(C(=O)O)c1ccc(C(c2ccc(F)cc2)N2CCC(C)(C)CC2)c(-c2ccc(C(F)(F)F)cc2)c1 (configuration not stated)
concentration at 4 h [4]: 27.2 µM
EC50 [1]: 300 nM
Activity (CHO [2]): inactive
Activity (Mus musculus [5]): 30%
concentration at 4 h [6]: 25.3 µM
Activity (CHO [3]): Active

CC(C)(C)c1ccc(-c2cc(CC(=O)O)ccc2C(c2ccc(F)cc2)N2CCC(C(F)(F)F)CC2)cc1 (configuration not stated)
EC50 [1]: 560 nM
Activity (Mus musculus [7]): inactive
Activity (CHO [2]): inactive
concentration at 4 h [8]: 1 µM
concentration at 4 h [9]: 6.3 µM
Activity (CHO [3]): Active

CC(C(=O)O)c1ccc(C(c2ccc(F)cc2)N2CCC(C(F)(F)F)CC2)c(-c2ccc(C(F)(F)F)cc2)c1 (configuration not stated)
concentration at 4 h [4]: 21.7 µM
EC50 [1]: 180 nM
Activity (CHO [2]): inactive
Activity (Mus musculus [5]): 40%
concentration at 4 h [6]: 14.4 µM
Activity (CHO [3]): Active

CC(C)CC(C(=O)O)c1ccc(C(c2ccc(F)cc2)N2CCCCC2)c(-c2ccc(C(F)(F)F)cc2)c1 (configuration not stated)
EC50 [1]: 120 nM
Activity (Mus musculus [7]): 30%
Activity (CHO [2]): inactive
concentration at 4 h [8]: 5.7 µM
concentration at 4 h [9]: 32.2 µM
Activity (CHO [3]): Active

O=C(O)Cc1ccc(C(c2ccc(F)cc2)N2CCC(C(F)(F)F)CC2)c(-c2ccc(F)cc2)c1 (configuration not stated)
EC50 [1]: 2300 nM
Activity (CHO [2]): inactive
Activity (CHO [3]): Active

CC(C)CCN(Cc1ccc(CC(=O)O)cc1-c1ccc(C(F)(F)F)cc1)c1ccc(C(F)(F)F)cc1
EC50 [1]: 1000 nM
concentration at 4 h [8]: 0.6 µM

CC1CCN(C(c2ccc(F)c(F)c2)c2ccc(C(C)C(=O)O)cc2-c2ccc(C(F)(F)F)cc2)CC1 (configuration not stated)
concentration at 4 h [4]: 20.8 µM
EC50 [1]: 250 nM
Activity (CHO [2]): inactive
Activity (Mus musculus [5]): 40%
concentration at 4 h [6]: 12 µM
Activity (CHO [3]): Active

CC1CCN(C(c2ccc(Cl)cc2)c2ccc(C(C)C(=O)O)cc2-c2ccc(C(F)(F)F)cc2)CC1 (configuration not stated)
concentration at 4 h [4]: 27.1 µM
EC50 [1]: 420 nM
Activity (CHO [2]): inactive
Activity (Mus musculus [5]): 25%
concentration at 4 h [6]: 19.4 µM
Activity (CHO [3]): Active

CC1CCN(C(c2ccc(F)cc2)c2ccc(C3(C(=O)O)CC3)cc2-c2ccc(C(F)(F)F)cc2)CC1 (configuration not stated)
EC50 [1]: 2200 nM
Activity (CHO [2]): inactive
Activity (CHO [3]): Active

CCC(C(=O)O)c1ccc(C(c2ccc(F)cc2)N2CCC(C)CC2)c(-c2ccc(C(F)(F)F)cc2)c1 (configuration not stated)
concentration at 4 h [4]: 20.4 µM
EC50 [1]: 330 nM
Activity (CHO [2]): inactive
Activity (Mus musculus [5]): 40%
concentration at 4 h [6]: 13 µM
Activity (CHO [3]): Active

CC1CCN(C(c2ccc(C(F)(F)F)cc2)c2ccc(C(C)C(=O)O)cc2-c2ccc(C(F)(F)F)cc2)CC1 (configuration not stated)
concentration at 4 h [4]: 20.5 µM
EC50 [1]: 180 nM
Activity (CHO [2]): inactive
Activity (Mus musculus [5]): inactive
concentration at 4 h [6]: 14 µM
Activity (CHO [3]): Active

CC1CCN(C(c2ccc(C(F)(F)F)nc2)c2ccc(C(C)C(=O)O)cc2-c2ccc(C(F)(F)F)cc2)CC1 (configuration not stated)
concentration at 4 h [4]: 25.2 µM
EC50 [1]: 580 nM
Activity (CHO [2]): inactive
Activity (Mus musculus [5]): 23%
concentration at 4 h [6]: 10.9 µM
Activity (CHO [3]): Active

CC1CCN(C(c2ccc(F)cc2)c2ccc(C(CC3CC3)C(=O)O)cc2-c2ccc(C(F)(F)F)cc2)CC1 (configuration not stated)
concentration at 4 h [4]: 29.6 µM
EC50 [1]: 110 nM
Activity (CHO [2]): inactive
Activity (Mus musculus [5]): 40%
concentration at 4 h [6]: 11.8 µM
Activity (CHO [3]): Active

CCCC(C(=O)O)c1ccc(C(c2ccc(F)cc2)N2CCC(C)CC2)c(-c2ccc(C(F)(F)F)cc2)c1 (configuration not stated)
EC50 [1]: 250 nM
Activity (CHO [2]): inactive
Activity (CHO [3]): Active

C[C@@H](C(=O)O)c1ccc(-c2ccccc2)c(F)c1 [TARENFLURBIL]
EC50 [10]: 300 µM

CC1CCN(C(c2ccc(F)cc2)c2ccc(C(C)C(=O)O)cc2-c2cnc(C(C)(C)C)nc2)CC1 (configuration not stated)
EC50 [1]: 4500 nM
Activity (CHO [2]): inactive
Activity (CHO [3]): Active

CC1CCN(C(c2ccc(F)cc2)c2ccc(CC(=O)O)cc2-c2ccc(C(F)(F)F)cc2)CC1 (configuration not stated)
EC50 [1]: 2900 nM
Activity (CHO [2]): inactive
Activity (CHO [3]): Active

CC1CCN(C(c2ccc(F)cn2)c2ccc(C(C)C(=O)O)cc2-c2ccc(C(F)(F)F)cc2)CC1 (configuration not stated)
EC50 [1]: 3700 nM
Activity (CHO [2]): inactive
Activity (CHO [3]): Active

CC(C(=O)O)c1ccc(C(c2ccc(F)cc2)N2CCC3(CC2)CC3)c(-c2ccc(C(F)(F)F)cc2)c1 (configuration not stated)
EC50 [1]: 400 nM
Activity (CHO [2]): inactive
Activity (CHO [3]): Active

CC1CCN(C(c2ccc(F)cc2)c2ccc(C(C(=O)O)C(C)C)cc2-c2ccc(C(F)(F)F)cc2)CC1 (configuration not stated)
EC50 [1]: 120 nM
Activity (CHO [2]): inactive
Activity (CHO [3]): Active

CC(C(=O)O)c1ccc(C(c2ccc(F)cc2)N2CC3CCC(C3)C2)c(-c2ccc(C(F)(F)F)cc2)c1 (configuration not stated)
concentration at 4 h [4]: 10.7 µM
EC50 [1]: 390 nM
Activity (CHO [2]): inactive
Activity (Mus musculus [5]): 25%
concentration at 4 h [6]: 3.1 µM
Activity (CHO [3]): Active

CC(C)(C)CC(C(=O)O)c1ccc(C(c2ccc(F)cc2)N2CCCCC2)c(-c2ccc(C(F)(F)F)cc2)c1 (configuration not stated)
EC50 [1]: 40 nM
Activity (CHO [2]): inactive
Activity (CHO [3]): Active

CC(C(=O)O)c1ccc(C(c2ccc(F)cc2)N2CCCCC2)c(-c2ccc(C(F)(F)F)cc2)c1 (configuration not stated)
EC50 [1]: 1400 nM
Activity (CHO [2]): inactive
Activity (CHO [3]): Active

CC1CCN(C(c2ccc(F)cc2)c2ccc(C(C)C(=O)O)cc2-c2ccc(C(F)(F)F)cc2)CC1 (racemic)
concentration at 4 h [4]: 27.2 µM
EC50 [1]: 390 nM
Activity (CHO [2]): inactive
Activity (Mus musculus [5]): 45%
concentration at 4 h [6]: 18.4 µM
Activity (CHO [3]): Active

CC(C(=O)O)c1ccc(C(c2ccc(F)cc2)N2CCCC(C)(C)C2)c(-c2ccc(C(F)(F)F)cc2)c1 (configuration not stated)
concentration at 4 h [4]: 5.3 µM
EC50 [1]: 170 nM
Activity (CHO [2]): inactive
Activity (Mus musculus [5]): 25%
concentration at 4 h [6]: 2.5 µM
Activity (CHO [3]): Active

CC(C(=O)O)c1ccc(C(c2ccc(F)cc2)N2CCN(C)CC2)c(-c2ccc(C(F)(F)F)cc2)c1 (configuration not stated)
EC50 [1]: > 10000 nM
Activity (CHO [2]): inactive
Activity (CHO [3]): Active

CC(C(=O)O)c1ccc(C(c2ccc(F)cc2)N2CC3CCCC3C2)c(-c2ccc(C(F)(F)F)cc2)c1 (configuration not stated)
concentration at 4 h [4]: 16.3 µM
EC50 [1]: 620 nM
Activity (CHO [2]): inactive
Activity (Mus musculus [5]): 30%
concentration at 4 h [6]: 12.1 µM
Activity (CHO [3]): Active

CC(C(=O)O)c1ccc(C(c2ccc(F)cc2)N2CCC(F)CC2)c(-c2ccc(C(F)(F)F)cc2)c1 (configuration not stated)
EC50 [1]: 2000 nM
Activity (CHO [2]): inactive
Activity (CHO [3]): Active

O=C(O)Cc1ccc(C(c2ccc(F)cc2)N2CCC(C(F)(F)F)CC2)c(-c2ccc(C(F)(F)F)cc2)c1 (configuration not stated)
EC50 [1]: 1100 nM
Activity (Mus musculus [7]): 20%
Activity (CHO [2]): inactive
concentration at 4 h [8]: 7.4 µM
concentration at 4 h [9]: 26 µM
Activity (CHO [3]): Active
